This note sets out measurements from ChEMBL document CHEMBL1141692, “Benzimidazole-substituted (3-phenoxypropyl)amines as histamine H3 receptor ligands” (Bioorg Med Chem Lett, 2008).

Series [1] deals with T1, Histamine H3 receptor (Homo sapiens, UniProt Q9Y5N1). The series is described as follows: Displacement of [3H]N-alpha-methylhistamine from human histamine H3 receptor expressed in HEK cells by scintillation counting. In kind it is cell-based, HEK293. The method in brief:
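Membranes (P2 pellet) from rHu H3–HEK cells were incubated in 50 mM Tris–HCl, pH 7.4, with 1 nM [3H]N-α-methylhistamine (82 Ci/mmol). Compounds were tested at half-log steps over a five-log range. Nonspecific binding was defined with 10^-5 M thioperamide. Incubation ran 30 min at 30 °C, then mixtures were filtered on PEI-soaked GF/B filters, washed three times and counted. Ki was taken from nonlinear curve fits.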

In series [2] the target is Voltage-gated inwardly rectifying potassium channel KCNH2 (Homo sapiens, UniProt Q12809). Nature of the series: Rubidium efflux through human ERG at 5 ug/mL pre-equilibrated for 30 mins by flame atomic absorbance spectroscopy.
Chain of Voltage-gated inwardly rectifying potassium channel KCNH2 (Q12809 whole entry): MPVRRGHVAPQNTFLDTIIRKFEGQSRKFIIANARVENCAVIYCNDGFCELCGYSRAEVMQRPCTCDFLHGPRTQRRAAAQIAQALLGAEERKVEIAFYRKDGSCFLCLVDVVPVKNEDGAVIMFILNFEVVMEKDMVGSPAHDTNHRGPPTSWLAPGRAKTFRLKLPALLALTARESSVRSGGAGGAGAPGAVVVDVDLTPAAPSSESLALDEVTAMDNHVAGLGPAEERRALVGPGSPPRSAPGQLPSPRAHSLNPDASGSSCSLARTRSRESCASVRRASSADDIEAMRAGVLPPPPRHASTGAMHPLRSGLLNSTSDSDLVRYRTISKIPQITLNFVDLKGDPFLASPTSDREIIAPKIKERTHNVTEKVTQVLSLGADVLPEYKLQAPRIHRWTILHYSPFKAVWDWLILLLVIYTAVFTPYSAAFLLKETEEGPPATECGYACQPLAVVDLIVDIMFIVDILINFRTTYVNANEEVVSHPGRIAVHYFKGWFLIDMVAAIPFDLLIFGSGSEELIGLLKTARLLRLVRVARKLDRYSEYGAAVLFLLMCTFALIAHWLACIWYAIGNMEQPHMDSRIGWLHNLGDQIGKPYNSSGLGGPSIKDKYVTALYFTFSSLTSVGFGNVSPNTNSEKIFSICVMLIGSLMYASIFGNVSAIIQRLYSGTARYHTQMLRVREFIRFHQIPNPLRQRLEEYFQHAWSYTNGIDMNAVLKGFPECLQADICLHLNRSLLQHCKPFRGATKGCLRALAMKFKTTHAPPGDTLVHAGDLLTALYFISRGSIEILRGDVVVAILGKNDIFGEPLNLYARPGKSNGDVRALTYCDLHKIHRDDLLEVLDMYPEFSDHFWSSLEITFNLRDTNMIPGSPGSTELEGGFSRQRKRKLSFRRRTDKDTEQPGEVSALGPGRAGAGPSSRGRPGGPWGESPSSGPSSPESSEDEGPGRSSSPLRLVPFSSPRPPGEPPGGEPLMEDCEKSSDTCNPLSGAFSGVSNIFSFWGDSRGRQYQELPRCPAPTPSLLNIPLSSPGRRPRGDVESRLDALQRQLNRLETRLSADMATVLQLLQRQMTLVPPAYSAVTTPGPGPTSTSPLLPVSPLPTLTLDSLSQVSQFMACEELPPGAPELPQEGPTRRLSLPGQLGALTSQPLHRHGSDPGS
In a further series the target is Cytochrome P450 3A4 (Homo sapiens, UniProt P08684). Nature of the series: Inhibition of CYP3A4 in human liver microsomes up to 30 uM by microtiter plate assay. In kind it is ADME, Microsome.
Chain of Cytochrome P450 3A4 (P08684 whole entry): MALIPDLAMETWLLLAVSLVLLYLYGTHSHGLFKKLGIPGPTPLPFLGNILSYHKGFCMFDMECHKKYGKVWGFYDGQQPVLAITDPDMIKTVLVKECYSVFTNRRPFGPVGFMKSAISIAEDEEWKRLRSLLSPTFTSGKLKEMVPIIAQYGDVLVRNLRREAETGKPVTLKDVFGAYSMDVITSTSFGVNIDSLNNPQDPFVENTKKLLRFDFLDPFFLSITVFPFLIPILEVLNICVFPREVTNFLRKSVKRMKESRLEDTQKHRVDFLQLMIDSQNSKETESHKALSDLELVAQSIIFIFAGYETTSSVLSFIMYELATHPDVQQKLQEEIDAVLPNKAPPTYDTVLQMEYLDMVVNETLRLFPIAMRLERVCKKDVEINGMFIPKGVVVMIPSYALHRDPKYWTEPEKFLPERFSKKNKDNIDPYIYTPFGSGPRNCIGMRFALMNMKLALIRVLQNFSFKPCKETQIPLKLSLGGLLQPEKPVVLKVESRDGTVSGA
Series [3] concerns the target T1, Histamine H3 receptor. Nature of the series: Antagonist activity at human histamine H3 receptor expressed in HEK293 cells assessed as reversal of N-alpha-methylhistamine-induced inhibition of forskolin-stimulated cAMP formation. The format is functional, cell-based.
Series [4] in a line: Cmax (0 to 6 hrs) in rat at 10 mg/kg, po. In kind it is ADME, organism-based. Further details: dose 10 mg/kg, route oral; call rule not given here. The settings on record: in vivo. The method in brief:
(§1)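 Oral dosing in rat at 10 mg/kg in methyl cellulose, n = 2, in a high-throughput PK assay. Plasma was sampled over 0–6 h time points to give AUC and Cmax.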

Another series addresses Cytochrome P450 2D6 (Homo sapiens, UniProt P10635). The series is described as follows: Inhibition of CYP2D6 in human liver microsomes up to 30 uM by microtiter plate assay. The format is ADME, Microsome. Background: Liver microsomes are vesicles of endoplasmic reticulum, rich in cytochrome P450 enzymes.
Series [5] concerns the target Histamine H3 receptor (Mus musculus, UniProt P58406). Nature of the series: Binding affinity to mouse histamine H3 receptor.
Series [6] in a line: AUC (0 to 6 hrs) in rat at 10 mg/kg, po. The settings on record: plasma. Also on record: time < 6 hr, dose 10 mg/kg, route oral. The format is ADME, organism-based. The gist of the method:
as §1

T1 sequence (Q9Y5N1 whole entry): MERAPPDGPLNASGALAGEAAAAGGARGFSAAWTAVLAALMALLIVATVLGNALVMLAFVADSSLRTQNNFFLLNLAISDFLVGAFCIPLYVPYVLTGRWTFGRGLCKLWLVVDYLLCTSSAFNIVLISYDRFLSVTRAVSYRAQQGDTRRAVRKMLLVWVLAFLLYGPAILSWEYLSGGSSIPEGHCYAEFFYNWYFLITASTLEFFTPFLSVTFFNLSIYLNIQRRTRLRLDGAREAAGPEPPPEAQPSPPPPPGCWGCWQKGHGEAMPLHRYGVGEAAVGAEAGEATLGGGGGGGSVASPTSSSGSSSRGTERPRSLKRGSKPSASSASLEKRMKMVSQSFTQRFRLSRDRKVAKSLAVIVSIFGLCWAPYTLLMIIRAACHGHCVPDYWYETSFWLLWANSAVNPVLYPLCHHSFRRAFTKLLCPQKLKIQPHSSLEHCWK
Chain of Cytochrome P450 2D6 (P10635 whole entry): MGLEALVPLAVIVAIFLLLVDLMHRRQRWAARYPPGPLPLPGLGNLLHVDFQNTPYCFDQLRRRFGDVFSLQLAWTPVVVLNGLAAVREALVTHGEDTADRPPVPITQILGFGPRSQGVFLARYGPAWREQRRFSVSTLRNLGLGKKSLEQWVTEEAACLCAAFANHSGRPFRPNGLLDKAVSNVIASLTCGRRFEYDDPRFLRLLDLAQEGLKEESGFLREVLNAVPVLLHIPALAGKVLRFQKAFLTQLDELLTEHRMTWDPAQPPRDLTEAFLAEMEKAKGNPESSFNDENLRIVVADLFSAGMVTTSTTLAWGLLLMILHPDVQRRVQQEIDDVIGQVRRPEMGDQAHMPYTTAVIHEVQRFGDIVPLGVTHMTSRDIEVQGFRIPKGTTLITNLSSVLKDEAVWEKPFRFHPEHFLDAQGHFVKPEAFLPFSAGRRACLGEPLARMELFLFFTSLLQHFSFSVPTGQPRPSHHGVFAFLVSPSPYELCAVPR
Chain of Histamine H3 receptor (Mus musculus, UniProt P58406) (P58406 whole entry): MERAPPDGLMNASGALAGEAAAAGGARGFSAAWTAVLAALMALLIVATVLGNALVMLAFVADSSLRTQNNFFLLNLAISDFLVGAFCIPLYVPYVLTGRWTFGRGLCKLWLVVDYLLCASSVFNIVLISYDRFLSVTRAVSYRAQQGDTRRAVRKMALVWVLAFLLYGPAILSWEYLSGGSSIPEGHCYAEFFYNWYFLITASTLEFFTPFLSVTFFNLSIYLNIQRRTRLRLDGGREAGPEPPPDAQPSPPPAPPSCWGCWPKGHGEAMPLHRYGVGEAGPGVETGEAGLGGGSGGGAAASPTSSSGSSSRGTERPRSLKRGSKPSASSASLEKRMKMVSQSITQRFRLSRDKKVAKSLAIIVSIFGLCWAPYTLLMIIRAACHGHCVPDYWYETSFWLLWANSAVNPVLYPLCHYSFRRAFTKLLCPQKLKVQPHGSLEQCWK

As for `Fc1ccc2c(c1)nc(-c1ccccn1)n2-c1ccc(OCCCN2CCCC2)cc1`, affinity at Histamine H3 receptor [1] was put at a Ki of 1.2 nM. As for `Fc1ccc2c(c1)nc(-c1ccccn1)n2-c1ccc(OCCCN2CCSC2)cc1`, the Rb efflux in series [2] came out at 42%. Moreover, the inhibition constant Ki (usually a measure of affinity in units of concentration, obtained from inhibition or displacement) on Histamine H3 receptor [1] is 20 nM. At Histamine H3 receptor [1], `CNCCCOc1ccc(-n2c(-c3ccccn3)nc3cc(F)ccc32)cc1` returned a Ki of 101 nM. Turning to `CN1CCN(CCCOc2ccc(-n3c(-c4ccccn4)nc4cc(F)ccc43)cc2)CC1`, at Histamine H3 receptor [1], affinity was put at a Ki of 13 nM. As to `Fc1ccc2c(c1)nc(-c1ccccn1)n2-c1ccc(OCCCN2CCCCC2)cc1`, in series [2], the Rb efflux worked out at 70%. Further, the Activity entry on Cytochrome P450 3A4 and at Cytochrome P450 2D6 was “Not Active” each time. The Ki is 0.1 nM on Histamine H3 receptor [3], 1.8 nM on Histamine H3 receptor [5] and 1.2 nM on Histamine H3 receptor [1]. In series [4], the maximum concentration (Cmax) (usually the maximum level reached in the sampled fluid or tissue) was 393 ng/mL. Also, the area under the curve AUC(0-t) (as a rule, exposure summed from dosing to a finite time, without extrapolation to infinity) at 6 h in series [6] was 2030 ng·h/mL. Compound `COC(=O)C1CCN(CCCOc2ccc(-n3c(-c4ccccn4)nc4cc(F)ccc43)cc2)CC1` had a Rb efflux in series [2] of 49%. Further, the inhibition constant (Ki) at Histamine H3 receptor [1] worked out at 16 nM.

The compound `NC(=O)C1CCN(CCCOc2ccc(-n3c(-c4ccccn4)nc4cc(F)ccc43)cc2)CC1` displayed a Ki at Histamine H3 receptor [1] of 20 nM. With `Fc1ccc2c(c1)nc(-c1ccccn1)n2-c1ccc(OCCCN2CCc3ccccc3C2)cc1`, the Rb efflux in series [2] came out at 94%. Affinity on Histamine H3 receptor [1] was put at a Ki of 107 nM.

`Fc1ccc2c(c1)[nH]c(=S)n2-c1ccc(OCCCN2CCCCC2)cc1` showed a Ki at Histamine H3 receptor [1] of 8 nM. Turning to `OC1CCN(CCCOc2ccc(-n3c(-c4ccccn4)nc4cc(F)ccc43)cc2)CC1`, the Rb efflux in series [2] came out at 16%. In addition, on Histamine H3 receptor [1], the Ki was found to be 1.8 nM. `Fc1ccc2c(c1)nc(-c1ccccn1)n2-c1ccc(OCCCN2CCC(Cc3ccccc3)CC2)cc1` gave a Ki on Histamine H3 receptor [1] of 2 nM. On to `CCOc1nc2cc(F)ccc2n1-c1ccc(OCCCN2CCCCC2)cc1`, for which the Ki on Histamine H3 receptor [1] stood at 15 nM.

On to `CC1CC(C)CN(CCCOc2ccc(-n3c(-c4ccccn4)nc4cc(F)ccc43)cc2)C1` (stereo not drawn), for which the Ki at Histamine H3 receptor [1] is 11 nM. For the compound `C[C@@H]1CC[C@@H](C)N1CCCOc1ccc(-n2c(-c3ccccn3)nc3cc(F)ccc32)cc1`, on Histamine H3 receptor [1], the inhibition constant (Ki) stood at 5.1 nM. On the same count and under the same terms, the value for `CCSc1nc2cc(F)ccc2n1-c1ccc(OCCCN2CCCCC2)cc1` was 2.6 nM. For `NC(=O)C1CCCN(CCCOc2ccc(-n3c(-c4ccccn4)nc4cc(F)ccc43)cc2)C1` (stereo not drawn), on Histamine H3 receptor [1], the Ki was determined as 11 nM. As for `Fc1ccc2c(c1)nc(-c1ccccn1)n2-c1ccc(OCCCN2CCCCCC2)cc1`, affinity on Histamine H3 receptor [1] was put at a Ki of 5.3 nM. As to `Fc1ccc2c(c1)nc(-c1ccccn1)n2-c1ccc(OCCCN2Cc3cccc4cccc(c34)C2)cc1`, the affinity at Histamine H3 receptor [1], expressed as Ki, was 713 nM. `Fc1ccc2c(c1)nc(-c1ccccn1)n2-c1ccc(OCCCN2CCOCC2)cc1`: the Rb efflux in series [2] worked out at 62%. On Histamine H3 receptor [1], this compound had a Ki of 3.4 nM. On Histamine H3 receptor [1], `O=c1[nH]c2cc(F)ccc2n1-c1ccc(OCCCN2CCCCC2)cc1` yielded an inhibitory constant (Ki) of 8.7 nM. In the case of `CN1CCCN(CCCOc2ccc(-n3c(-c4ccccn4)nc4cc(F)ccc43)cc2)CC1`, the Ki on Histamine H3 receptor [1] was 3.6 nM.
